By half-life is commonly meant the time in which the quantity being followed falls by half. Read a low half-life as rapid decline. Usually IC50 stands for the point on the concentration scale where inhibition reaches its midpoint. Read a low IC50 as inhibition by little substance. A word on the inhibition in vivo: it is the percentage by which the read-out fell short of the control. Read a high inhibition in vivo as strong suppression.

SMILES strings stand for the structures. Where only a bound is given, the exact number is not on record here.

This note sets out measurements from ChEMBL document CHEMBL1129574, “Synthesis, structure-activity relationships, and pharmacokinetic properties of dihydroorotate dehydrogenase inhibitors: 2-cyano-3-cyclopropyl-3-hydroxy-N-[3'-methyl-4'-(trifluoromethyl)phenyl ] propenamide and related compounds” (J Med Chem, 1996).

The nature of series [1]: t1/2 in mouse plasma after oral dose (30/mg/Kg). The class given is ADME, organism-based. In short, it runs like this:
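Male CD-1 mice (25–32 g, n=5/time point) gavaged orally 30 mg/kg (10 mL/kg). Blood by exsanguination under ether at 0, 1, 3, 6, 24, 48, 72 h, pooled per time point, heparinized; plasma stored −20 °C. Drug quantified by reversed-phase HPLC (ODS, pH 7 phosphate/acetonitrile 65:35, UV 300 nm) with internal standard and spiked-plasma calibration.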

Series [2] in a line: t1/2 in rat plasma after oral dose (10 mg/kg). In kind it is ADME, organism-based. The procedure, abridged: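 Male Wistar CFHB rats (190–220 g, n=3/time point) given 10 mg/kg orally by gavage (10 mL/kg). Cardiac-puncture blood under ether at 0, 1, 3, 6, 24, 48, 72 h, individual heparinized samples; plasma kept at −20 °C. Levels by HPLC (ODS column, 0.1 M pH 7 phosphate 65%/acetonitrile 35%, UV 300 nm), internal standard, peak-area calibration from spiked blank plasma.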

Series [3] concerns the target Dihydroorotate dehydrogenase (quinone), mitochondrial (Mus musculus, UniProt O35435). In words: Inhibitory concentration tested on enzyme dihydroorotate dehydrogenase in mouse.
Series [4] relates to Mus musculus. In words: Compound was tested in vivo for its ability to inhibit DTH(delayed type hypersensitivity ) in mouse at a concentration of 30 mg/kg. The class given is functional. In short, it runs like this:
(§1)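 Male CD-1 mice (25–30 g, n = 8-16) sensitized day 0 by s.c. 1 mg methylated BSA in saline/Freund's complete adjuvant; negative controls saline/FCA. Day 7 challenge: MBSA 0.1 mg into right hind footpad, saline in left. Oral dosing once daily days 4–6 plus twice on day 7 (1 h before, 6 h after challenge). Paw edema read 24 h post-challenge; Student's t-test.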

For series [5], the system named is Rattus norvegicus. Put plainly: Compound was tested in vivo for its ability to inhibit DTH(delayed type hypersensitivity ) in rat at a concentration of 1 mg/kg. In kind it is functional. In short, it runs like this:
(§2)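 Male CFHB rats (160-180 g, n=7-12) sensitized day 0 by tail-base s.c. FCA (0.4 mg M. tuberculosis in liquid paraffin); controls got incomplete adjuvant. Day 7 challenge: soluble M. tuberculosis extract 0.4 mg into right hind footpad, saline in left. Oral dosing once daily days 4-6 and twice day 7 (1 h before, 6 h after). Edema read at 24 h; Student's t-test.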

The target in series [6] is Dihydroorotate dehydrogenase (quinone), mitochondrial (Rattus norvegicus, UniProt Q63707). In words: Inhibitory concentration tested against enzyme dihydroorotate dehydrogenase in rat.
Series [7] concerns Mus musculus. In words: Compound was tested in vivo for its ability to inhibit DTH(delayed type hypersensitivity )in mouse at a concentration of 30 mg/kg. The class given is functional. The procedure, abridged: as §1
The subject of series [8] is Rattus norvegicus. Put plainly: Compound was tested in vivo for its ability to inhibit DTH(delayed type hypersensitivity )in rat at a concentration of 1 mg/kg. In kind it is functional. In short, it runs like this:
as §2

Series [9] has as its system Mus musculus. In words: Compound was tested in vivo for its ability to inhibit DTH(delayed type hypersensitivity ) in mouse at a concentration of 10 mg/kg. The class given is functional. In short, it runs like this: as §1
In series [10] the test system is Rattus norvegicus. Put plainly: In vivo for its ability to inhibit delayed type hypersensitivity in rat following 10 mg/kg administration.
The subject of series [11] is Mus musculus. In words: In vivo for its ability to inhibit delayed type hypersensitivity in mouse following 30 mg/kg administration. The class given is functional. In short, it runs like this: as §1
For series [12], the system named is Rattus norvegicus. Put plainly: Compound was tested in vivo for its ability to inhibit DTH(delayed type hypersensitivity )in rat at a concentration of 50 mg/kg.

Sequence of Dihydroorotate dehydrogenase (quinone), mitochondrial (Rattus norvegicus, UniProt Q63707) (Q63707 whole entry): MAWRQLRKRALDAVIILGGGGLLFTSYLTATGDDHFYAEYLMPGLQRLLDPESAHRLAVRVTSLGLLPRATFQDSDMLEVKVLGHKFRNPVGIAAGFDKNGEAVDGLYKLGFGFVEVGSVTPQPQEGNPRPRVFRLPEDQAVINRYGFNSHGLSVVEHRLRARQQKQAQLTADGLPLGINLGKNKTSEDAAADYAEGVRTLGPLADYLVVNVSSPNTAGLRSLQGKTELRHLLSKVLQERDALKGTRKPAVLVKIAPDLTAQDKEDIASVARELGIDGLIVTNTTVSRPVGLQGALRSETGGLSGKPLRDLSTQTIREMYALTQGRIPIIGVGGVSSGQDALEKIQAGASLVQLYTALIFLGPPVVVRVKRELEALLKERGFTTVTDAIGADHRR
Sequence of Dihydroorotate dehydrogenase (quinone), mitochondrial (Mus musculus, UniProt O35435) (O35435 whole entry): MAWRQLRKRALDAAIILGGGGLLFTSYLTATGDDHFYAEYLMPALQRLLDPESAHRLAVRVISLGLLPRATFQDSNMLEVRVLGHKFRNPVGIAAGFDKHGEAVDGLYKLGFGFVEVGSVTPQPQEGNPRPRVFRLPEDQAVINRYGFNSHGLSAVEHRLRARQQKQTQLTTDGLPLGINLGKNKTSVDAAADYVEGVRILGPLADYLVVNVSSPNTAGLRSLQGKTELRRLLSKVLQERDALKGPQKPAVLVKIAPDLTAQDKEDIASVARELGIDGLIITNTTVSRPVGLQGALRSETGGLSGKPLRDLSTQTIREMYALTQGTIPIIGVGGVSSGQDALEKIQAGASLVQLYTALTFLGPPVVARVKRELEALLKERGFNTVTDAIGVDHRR

For the compound `N#C/C(C(=O)Nc1ccc(SC(F)(F)F)cc1)=C(/O)C1CC1`, the values for the half-life in [1] and in series [2] were 6 h and 2 h, respectively. The compound further returned an IC50 in series [3] of 100 nM. In the series with Mus musculus [4], this compound registered an inhibition in vivo at 30 mg/kg of 39%. Also, in the series on Rattus norvegicus [5], at 1 mg/kg the inhibition in vivo was 58%.
Turning to `N#C/C(C(=O)Nc1ccc(OC(F)(F)F)cc1)=C(/O)C1CC1`, the half-life in series [1] was 42 h; in series [2], 22 h. For the same compound, the IC50 in series [3] stood at 173 nM; in series [6], 5 nM. In the series with Mus musculus [7], 30 mg/kg produced 85% inhibition in vivo. Moreover, testing at 1 mg/kg with Rattus norvegicus [8] gave an inhibition in vivo of 78%.
In the case of `N#C/C(C(=O)Nc1ccc(C(F)(F)F)cc1)=C(/O)c1ccc(C(F)(F)F)cc1`, the IC50 in [3] and in [6] was greater than 10000 nM throughout. In addition, the inhibition in vivo at 10 mg/kg in the series with Mus musculus [9] turned out to be 17%; in the series on Rattus norvegicus [10] it was 16%.
With `N#C/C(C(=O)Nc1ccc([N+](=O)[O-])cc1)=C(/O)C1CC1`, the half-life in series [1] was 8 h; in series [2], 4 h. The figures for the IC50 in series [3] and in [6] were 50 nM and 21 nM, respectively. In the series on Mus musculus [11], this compound had an inhibition in vivo at 30 mg/kg of 64%. Testing at 50 mg/kg in the series on Rattus norvegicus [12] gave an inhibition in vivo of 90%.
